Measurements as given in ChEMBL document CHEMBL2040797, “Synthesis of benzimidazoles bearing oxadiazole nucleus as anticancer agents” (2012).

How the values were obtained:
Assay type in all cases: functional
HL-60(TB) = test: Growth inhibition of human HL-60(TB) cells at 10 uM after 48 hrs by sulforhodamine B assay; details: HL-60, 48 h, read-out: GI
Procedure, shortened: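 NCI 60-panel primary one-dose screen. Cells are grown in RPMI 1640 with 5% FBS, plated by doubling time and pre-incubated 24 h at 37 °C, 5% CO2. They are exposed for 48 h to a single concentration. Settled suspension cells are fixed, then SRB-stained with absorbance at 515 nm. Output is percent growth of treated cells relative to untreated control, reported as a mean graph.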

MDA-MB-468 [1] = test: Growth inhibition of human MDA-MB-468 cells at 10 uM after 48 hrs by sulforhodamine B assay; details: MDA-MB-468, 48 h, read-out: GI
Procedure, shortened: (§1)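 NCI one-dose primary screen at 10 (printed mM) across the 60-line panel. Cells in RPMI 1640 with 5% FBS and 2 mM L-glutamine, plated at 5000–40,000 cells/well and incubated 24 h before dosing. Exposure 48 h at 37 °C, 5% CO2. Adherent cells were fixed with cold TCA, suspension cells fixed after settling. SRB stain, absorbance 515 nm. Reported as percent growth of treated cells relative to control.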

NCI-H460 = test: Cytotoxicity against human NCI-H460 cells after 48 hrs by sulforhodamine B assay; details: NCI-H460, 48 h
Procedure, shortened: (§2)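 NCI 60-panel screen. Cells were grown in RPMI 1640 with 5% FBS and L-glutamine and plated at 5000–40,000 cells/well according to doubling time. They were preincubated 24 h at 37 °C, 5% CO2, then exposed 48 h to five 10-fold dilutions. Adherent cells were fixed with cold TCA, final 10%; suspension cells were fixed after settling. Cells were stained with 0.4% SRB and read at 515 nm. Tz/C/Ti growth curves gave GI50, TGI and LC50.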

UACC-62 = test: Cytotoxicity against human UACC62 cells after 48 hrs by sulforhodamine B assay; details: UACC-62, 48 h
Procedure, shortened: (§3)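 NCI 60 panel five-dose screen. Cells in RPMI 1640 with 5% FBS and 2 mM L-glutamine, plated at 5000–40,000 cells/well and preincubated 24 h. Compounds were tested at five 10-fold concentrations (0.01–100) for 48 h at 37 °C, 5% CO2. Cells were fixed with TCA and stained with SRB, absorbance 515 nm. GI50, TGI and LC50 were taken from % growth curves against time-zero and control.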

HOP-62 = test: Growth inhibition of human HOP62 cells at 10 uM after 48 hrs by sulforhodamine B assay; details: HOP-62, 48 h, read-out: GI; procedure, shortened: as §1
HCC 2998 = test: Cytotoxicity against human HCC2998 cells after 48 hrs by sulforhodamine B assay; details: HCC 2998, 48 h; procedure, shortened: as §2
UACC-257 = test: Growth inhibition of human UACC257 cells at 10 uM after 48 hrs by sulforhodamine B assay; details: UACC-257, 48 h, read-out: GI
Procedure, shortened: (§4)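 NCI-60 single-dose screen. Cells grown in RPMI 1640 with 5% FBS and L-glutamine, plated at 5000–40,000 cells/well by doubling time, and preincubated 24 h at 37 °C, 5% CO2. Compound stocks in DMSO, added at one concentration, then incubated 48 h. Adherent cells fixed with cold TCA (10% final), stained with 0.4% SRB, dye solubilized in 10 mM Tris base, A515 read. Reported as percent growth relative to untreated control.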

HCT-116 = test: Cytotoxicity against human HCT116 cells after 48 hrs by sulforhodamine B assay; details: HCT-116, 48 h; procedure, shortened: as §2
M14 = test: Growth inhibition of human M14 cells at 10 uM after 48 hrs by sulforhodamine B assay; details: M14, 48 h, read-out: GI; procedure, shortened: as §1
UO-31 = test: Cytotoxicity against human UO31 cells after 48 hrs by sulforhodamine B assay; details: UO-31, 48 h; procedure, shortened: as §3
IGROV-1 = test: Growth inhibition of human IGROV1 cells at 10 uM after 48 hrs by sulforhodamine B assay; details: IGROV-1, 48 h, read-out: GI; procedure, shortened: as §1
RPMI-8226 = test: Growth inhibition of human RPMI8226 cells at 10 uM after 48 hrs by sulforhodamine B assay; details: RPMI-8226, 48 h, read-out: GI; procedure, shortened: as §1
SF-539 = test: Cytotoxicity against human SF539 cells after 48 hrs by sulforhodamine B assay; details: SF-539, 48 h; procedure, shortened: as §2
MDA-MB-468 [2] = test: Cytotoxicity against human MDA-MB-468 cells after 48 hrs by sulforhodamine B assay; details: MDA-MB-468, 48 h; procedure, shortened: as §2
HT-29 = test: Cytotoxicity against human HT-29 cells after 48 hrs by sulforhodamine B assay; details: HT-29, 48 h; procedure, shortened: as §2
MCF7 = test: Growth inhibition of human MCF7 cells at 10 uM after 48 hrs by sulforhodamine B assay; details: MCF7, 48 h, read-out: GI; procedure, shortened: as §1
NCI-H226 = test: Growth inhibition of human NCI-H226 cells at 10 uM after 48 hrs by sulforhodamine B assay; details: NCI-H226, 48 h, read-out: GI; procedure, shortened: as §1
SNB-75 = test: Growth inhibition of human SNB75 cells at 10 uM after 48 hrs by sulforhodamine B assay; details: SNB-75, 48 h, read-out: GI; procedure, shortened: as §4
786-0 = test: Growth inhibition of human 786-0 cells at 10 uM after 48 hrs by sulforhodamine B assay; details: 786-0, 48 h, read-out: GI; procedure, shortened: as §1
NCI-H522 = test: Growth inhibition of human NCI-H522 cells at 10 uM after 48 hrs by sulforhodamine B assay; details: NCI-H522, 48 h, read-out: GI; procedure, shortened: as §1
CCRF-CEM = test: Growth inhibition of human CCRF-CEM cells at 10 uM after 48 hrs by sulforhodamine B assay; details: read-out: GI; procedure, shortened: as §1
DU-145 = test: Growth inhibition of human DU145 cells at 10 uM after 48 hrs by sulforhodamine B assay; details: DU-145, 48 h, read-out: GI; procedure, shortened: as §1
OVCAR-5 = test: Cytotoxicity against human OVCAR5 cells after 48 hrs by sulforhodamine B assay; details: OVCAR-5, 48 h; procedure, shortened: as §2
A498 = test: Growth inhibition of human A498 cells at 10 uM after 48 hrs by sulforhodamine B assay; details: A498, 48 h, read-out: GI; procedure, shortened: as §1
HCT-15 = test: Growth inhibition of human HCT15 cells at 10 uM after 48 hrs by sulforhodamine B assay; details: HCT-15, 48 h, read-out: GI; procedure, shortened: as §1
[3] = read-out: LC50 (the source's name)

O=C(CCc1nnc(-c2ccc(Cl)cc2Cl)o1)c1nc2ccccc2[nH]1
inhibition of growth at 10 µM (HL-60(TB)): 134%
inhibition of growth at 10 µM (MDA-MB-468 [1]): 102%
GI50 (NCI-H460): 4.99 µM
TGI (NCI-H460): 28.6 µM
CC50 (NCI-H460; [3]): 100 µM
GI50 (UACC-62): 3.34 µM
TGI (UACC-62): 27.8 µM
CC50 (UACC-62; [3]): 100 µM
inhibition of growth at 10 µM (HOP-62): 28.4%
GI50 (HCC 2998): 6.52 µM
TGI (HCC 2998): 32.3 µM
CC50 (HCC 2998; [3]): 100 µM
inhibition of growth at 10 µM (UACC-257): 21.4%
GI50 (HCT-116): 3.33 µM
TGI (HCT-116): 13.5 µM
CC50 (HCT-116; [3]): 52.5 µM
inhibition of growth at 10 µM (M14): 44.2%
GI50 (UO-31): 6.71 µM
TGI (UO-31): 32.9 µM
CC50 (UO-31; [3]): 100 µM
inhibition of growth at 10 µM (IGROV-1): 42.4%
inhibition of growth at 10 µM (RPMI-8226): 69.1%
GI50 (SF-539): 10.5 µM
TGI (SF-539): 39.6 µM
CC50 (SF-539; [3]): 100 µM
GI50 (MDA-MB-468 [2]): 0.797 µM
TGI (MDA-MB-468 [2]): 12.2 µM
CC50 (MDA-MB-468 [2]; [3]): 100 µM
GI50 (HT-29): 3.77 µM
TGI (HT-29): 55.1 µM
CC50 (HT-29; [3]): 100 µM
inhibition of growth at 10 µM (MCF7): 55.3%
inhibition of growth at 10 µM (NCI-H226): 16.3%
inhibition of growth at 10 µM (SNB-75): 36.6%
inhibition of growth at 10 µM (786-0): 26.2%
inhibition of growth at 10 µM (NCI-H522): 50.2%
inhibition of growth at 10 µM (CCRF-CEM): 52.7%
inhibition of growth at 10 µM (DU-145): 17.8%
GI50 (OVCAR-5): 7.82 µM
TGI (OVCAR-5): 100 µM
CC50 (OVCAR-5; [3]): 100 µM
inhibition of growth at 10 µM (A498): 41.6%
inhibition of growth at 10 µM (HCT-15): 18.5%
